For this experiment, the target named is Metabotropic glutamate receptor 4 (Rattus norvegicus) (UniProt P31423). Kind of experiment: mGlu4 PAM potency and efficacy – thallium flux, HEK/GIRK cells, rat, SAR follow-up (AID 623875). The conditions noted are these: HEK/GIRK rat mGlu4, thallium flux fluorescence. The method in brief:
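material = rat mGlu4 in HEK/GIRK/M4 cells | also added = glutamate with thallium | compound = 10-point concentration-response series, threefold dilution steps | times = dye loading 1 h at room temperature, compound preincubation ~2.5 min before agonist | technique = Tl+ flux fluorescence, FluoZin-2 AM | read-out basis = EC50 from fluorescence slope, four-parameter fit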

A word on the EC50: it is the concentration at which the effect is half-maximal.

Values joined by “and” are separate entries in the source; they are usually repeats but may differ in a detail not shown here. Equal values may be shown once.

Chain of Metabotropic glutamate receptor 4 (Rattus norvegicus) (P31423 whole entry, looked up): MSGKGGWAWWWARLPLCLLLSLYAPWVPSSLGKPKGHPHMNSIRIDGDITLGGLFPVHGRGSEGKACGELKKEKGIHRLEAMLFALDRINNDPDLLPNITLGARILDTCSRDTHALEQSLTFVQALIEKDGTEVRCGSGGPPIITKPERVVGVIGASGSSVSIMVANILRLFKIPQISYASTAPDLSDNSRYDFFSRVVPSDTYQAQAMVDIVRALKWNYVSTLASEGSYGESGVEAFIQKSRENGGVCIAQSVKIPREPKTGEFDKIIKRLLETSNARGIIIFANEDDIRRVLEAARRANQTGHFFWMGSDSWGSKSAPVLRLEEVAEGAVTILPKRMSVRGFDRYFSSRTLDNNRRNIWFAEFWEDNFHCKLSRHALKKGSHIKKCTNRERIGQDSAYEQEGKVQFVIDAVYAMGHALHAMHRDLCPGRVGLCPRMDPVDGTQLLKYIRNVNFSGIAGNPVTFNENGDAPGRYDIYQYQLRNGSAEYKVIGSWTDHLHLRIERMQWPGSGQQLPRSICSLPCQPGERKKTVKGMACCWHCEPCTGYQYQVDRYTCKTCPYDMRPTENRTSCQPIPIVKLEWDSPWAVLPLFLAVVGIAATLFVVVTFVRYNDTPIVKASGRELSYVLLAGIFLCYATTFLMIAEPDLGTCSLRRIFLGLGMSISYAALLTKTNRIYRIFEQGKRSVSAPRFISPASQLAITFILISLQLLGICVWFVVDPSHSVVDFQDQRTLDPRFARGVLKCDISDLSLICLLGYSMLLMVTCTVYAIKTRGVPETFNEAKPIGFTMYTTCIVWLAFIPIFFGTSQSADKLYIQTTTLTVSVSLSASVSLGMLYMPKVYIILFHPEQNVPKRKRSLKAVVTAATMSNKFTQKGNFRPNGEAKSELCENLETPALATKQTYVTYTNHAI

As for `COc1cc(Nc2noc3cccnc23)ccc1Cl`, the EC50 was 1190 nM.

For `Fc1cccc(Nc2noc3cccnc23)c1`, the EC50 is 530 nM.

As to `COc1cc2nc(-c3ccccn3)[nH]c2cc1Cl`, the EC50 is 6330 nM.

On to `CC(C)N(C(=O)c1ccccn1)c1cccc(Cl)c1`, for which the EC50 is 10300 nM.

In the case of `FC(F)Oc1cccc(Nc2noc3cccnc23)c1`, the EC50 was 110 nM and 130 nM.

For the compound `Clc1cccc(Nc2noc3cccnc23)c1`, the EC50 was 70 nM and 80 nM.

In the case of `O=C(Nc1ccc2cn[nH]c2c1)c1ccccn1`, the EC50 is 980 nM.

On to `O=C(Nc1cccc(Cl)c1)c1ccccn1`, for which the EC50 was 330 nM.

Regarding `Clc1cccc(Nc2ncnc3cccnc23)c1`, the EC50 was 2580 nM.

Consider `Clc1ccc2nc(-c3ccccn3)[nH]c2c1`, for which the EC50 was 1020 nM.

For the compound `O=C(Nc1ccc2c(c1)C(=O)NC2=O)c1ccccn1`, the EC50 was 2120 nM.
